Assay results from ChEMBL document CHEMBL4622996, “Discovery of Vixotrigine: A Novel Use-Dependent Sodium Channel Blocker for the Treatment of Trigeminal Neuralgia” (ACS Med Chem Lett, 2020).
The source made the active and inactive calls. The rule behind the calls is not given here.

Legend:
[1] = Total blood clearance in rat blood at 0.5 mg/kg, iv; format: ADME, organism-based
[2] = Cmax in monkey at 3 mg/kg, po; format: ADME, organism-based, Macaca mulatta; set-up: dose 3 mg/kg, route oral; details: rhesus monkey, in vivo
[3] = biological target: T1, Solute carrier family 22 member 2 (Homo sapiens, UniProt O15244); assay: Inhibition of OCT2 (unknown origin)
T1 sequence (O15244 whole entry): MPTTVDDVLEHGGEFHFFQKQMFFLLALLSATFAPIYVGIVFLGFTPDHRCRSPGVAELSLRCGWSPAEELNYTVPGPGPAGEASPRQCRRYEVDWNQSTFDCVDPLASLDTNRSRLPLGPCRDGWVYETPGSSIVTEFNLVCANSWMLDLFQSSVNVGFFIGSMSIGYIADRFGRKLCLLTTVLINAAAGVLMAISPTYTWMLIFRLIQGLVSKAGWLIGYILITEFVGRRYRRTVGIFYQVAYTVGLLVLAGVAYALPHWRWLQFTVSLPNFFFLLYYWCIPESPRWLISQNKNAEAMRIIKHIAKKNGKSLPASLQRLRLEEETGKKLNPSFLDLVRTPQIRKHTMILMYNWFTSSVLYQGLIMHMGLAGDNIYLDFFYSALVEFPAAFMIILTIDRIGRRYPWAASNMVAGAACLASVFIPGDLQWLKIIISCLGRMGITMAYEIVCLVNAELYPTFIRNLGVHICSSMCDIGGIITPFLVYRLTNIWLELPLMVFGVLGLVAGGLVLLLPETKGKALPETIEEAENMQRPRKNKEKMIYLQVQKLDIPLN

Cytochrome P450 2D6 = Cytochrome P450 2D6 (Homo sapiens, UniProt P10635); assay: Inhibition of CYP2D6 (unknown origin); format: ADME
Chain of Cytochrome P450 2D6 (P10635 whole entry): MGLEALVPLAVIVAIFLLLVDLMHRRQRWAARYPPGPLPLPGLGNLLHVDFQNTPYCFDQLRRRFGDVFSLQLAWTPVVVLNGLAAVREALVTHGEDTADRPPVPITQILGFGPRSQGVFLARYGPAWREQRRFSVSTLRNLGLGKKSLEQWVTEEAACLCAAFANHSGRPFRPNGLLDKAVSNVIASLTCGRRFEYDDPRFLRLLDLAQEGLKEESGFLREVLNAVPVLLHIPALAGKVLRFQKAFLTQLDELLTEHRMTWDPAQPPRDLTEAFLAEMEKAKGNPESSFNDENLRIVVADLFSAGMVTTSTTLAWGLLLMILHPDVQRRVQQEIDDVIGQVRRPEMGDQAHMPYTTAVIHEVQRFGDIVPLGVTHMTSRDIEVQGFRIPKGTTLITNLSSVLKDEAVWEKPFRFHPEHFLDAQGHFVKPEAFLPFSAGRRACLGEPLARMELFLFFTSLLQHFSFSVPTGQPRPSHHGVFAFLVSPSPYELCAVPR

[4] = biological target: Voltage-gated inwardly rectifying potassium channel KCNH2 (Homo sapiens, UniProt Q12809); assay: Inhibition of human ERG
Chain of Voltage-gated inwardly rectifying potassium channel KCNH2 (Q12809 whole entry): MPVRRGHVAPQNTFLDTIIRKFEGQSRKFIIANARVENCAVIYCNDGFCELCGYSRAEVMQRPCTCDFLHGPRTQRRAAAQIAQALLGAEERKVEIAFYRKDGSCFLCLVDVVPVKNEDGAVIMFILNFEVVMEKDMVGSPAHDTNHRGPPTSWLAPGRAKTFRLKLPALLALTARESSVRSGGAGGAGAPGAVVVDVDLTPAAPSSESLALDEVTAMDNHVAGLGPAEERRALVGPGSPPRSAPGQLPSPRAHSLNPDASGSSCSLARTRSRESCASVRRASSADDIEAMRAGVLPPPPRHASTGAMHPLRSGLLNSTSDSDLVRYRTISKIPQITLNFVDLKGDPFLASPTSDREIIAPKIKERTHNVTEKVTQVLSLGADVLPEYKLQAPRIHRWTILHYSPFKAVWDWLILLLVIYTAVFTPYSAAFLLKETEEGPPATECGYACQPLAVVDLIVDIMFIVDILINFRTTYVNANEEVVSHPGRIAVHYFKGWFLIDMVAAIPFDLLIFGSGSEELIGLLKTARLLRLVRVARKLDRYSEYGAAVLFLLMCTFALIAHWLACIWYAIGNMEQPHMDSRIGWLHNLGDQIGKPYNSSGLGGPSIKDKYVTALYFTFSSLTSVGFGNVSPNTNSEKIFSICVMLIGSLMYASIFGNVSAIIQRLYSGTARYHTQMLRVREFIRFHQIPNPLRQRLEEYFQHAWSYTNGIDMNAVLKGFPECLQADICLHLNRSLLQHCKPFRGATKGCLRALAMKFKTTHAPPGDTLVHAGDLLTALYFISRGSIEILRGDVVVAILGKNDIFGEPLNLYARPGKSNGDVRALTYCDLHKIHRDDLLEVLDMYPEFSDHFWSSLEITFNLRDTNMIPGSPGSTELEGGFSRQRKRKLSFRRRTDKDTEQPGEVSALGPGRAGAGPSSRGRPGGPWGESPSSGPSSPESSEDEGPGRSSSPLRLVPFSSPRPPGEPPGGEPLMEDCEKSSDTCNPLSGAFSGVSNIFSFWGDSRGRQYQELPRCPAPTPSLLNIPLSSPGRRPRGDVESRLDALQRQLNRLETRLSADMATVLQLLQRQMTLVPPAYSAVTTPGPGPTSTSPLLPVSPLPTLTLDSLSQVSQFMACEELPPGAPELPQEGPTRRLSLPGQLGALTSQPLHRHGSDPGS

[5] = Half life in rat at 0.5 mg/kg, iv; format: ADME, organism-based; details: in vivo
[6] = Oral bioavailability in monkey at 3 mg/kg; format: ADME, organism-based, Macaca mulatta; details: rhesus monkey, in vivo
[7] = Free plasma concentration in rat model of chronic constriction injury-induced neuropathic pain at 5 mg/kg, po BID administered 22 days post surgery and measured on day 8 at 0.5 hrs post-dose; format: ADME, organism-based; details: in vivo
Method in brief: (§1)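 Chronic constriction injury neuropathic pain model in rat; oral dosing at 0.5 or 5 mg/kg BID starting day 22; mechanical allodynia read after 6 and 8 days of dosing; gabapentin 30 mg/kg po BID as positive control. Free plasma levels sampled on day 8, 0.5 h postdose.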

[8] = Total blood clearance in monkey blood at 0.5 mg/kg, iv; format: ADME, organism-based, Macaca mulatta; details: rhesus monkey
[9] = Oral bioavailability in rat at 3 mg/kg; format: ADME, organism-based; details: in vivo
Cytochrome P450 1A2 = biological target: T2, Cytochrome P450 1A2 (Homo sapiens, UniProt P05177); assay: Inhibition of CYP1A2 (unknown origin); format: ADME
T2 sequence (P05177 whole entry): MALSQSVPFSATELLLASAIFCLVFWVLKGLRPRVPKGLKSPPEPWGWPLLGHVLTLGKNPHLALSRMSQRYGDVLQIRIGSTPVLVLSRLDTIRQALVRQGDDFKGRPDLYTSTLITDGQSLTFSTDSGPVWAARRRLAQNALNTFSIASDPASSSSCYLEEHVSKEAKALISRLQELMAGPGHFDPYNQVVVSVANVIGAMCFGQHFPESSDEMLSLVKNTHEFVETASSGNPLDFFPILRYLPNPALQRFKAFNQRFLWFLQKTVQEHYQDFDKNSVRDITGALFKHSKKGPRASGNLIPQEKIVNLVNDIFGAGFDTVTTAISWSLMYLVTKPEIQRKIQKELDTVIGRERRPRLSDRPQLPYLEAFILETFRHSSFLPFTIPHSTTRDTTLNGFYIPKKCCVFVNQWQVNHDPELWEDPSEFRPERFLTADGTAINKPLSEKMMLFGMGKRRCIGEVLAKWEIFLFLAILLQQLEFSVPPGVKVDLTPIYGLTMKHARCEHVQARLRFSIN

[10] = Toxicity in rat assessed as sedation by measuring spontaneous locomotor activity at 60 mg/kg, po; format: organism-based; details: in vivo
Method in brief: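 Male rats, spontaneous locomotor activity test; oral doses 60, 100 or 300 mg/kg given 30 min before the session; plasma sampled 60 min postdose at 60 mg/kg.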

Rattus norvegicus = assay: Antinociceptive activity in rat model of chronic constriction injury-induced neuropathic pain assessed as inhibition of mechanical allodynia at 0.5 to 5 mg/kg, po BID administered 22 days post surgery and measured after 6 to 8 days; format: functional, organism-based; method in brief: as §1
[11] = biological target: T3, Solute carrier organic anion transporter family member 1B1 (Homo sapiens, UniProt Q9Y6L6); assay: Inhibition of OATP1B1 (unknown origin) upto 100 uM
T3 sequence (Q9Y6L6 whole entry): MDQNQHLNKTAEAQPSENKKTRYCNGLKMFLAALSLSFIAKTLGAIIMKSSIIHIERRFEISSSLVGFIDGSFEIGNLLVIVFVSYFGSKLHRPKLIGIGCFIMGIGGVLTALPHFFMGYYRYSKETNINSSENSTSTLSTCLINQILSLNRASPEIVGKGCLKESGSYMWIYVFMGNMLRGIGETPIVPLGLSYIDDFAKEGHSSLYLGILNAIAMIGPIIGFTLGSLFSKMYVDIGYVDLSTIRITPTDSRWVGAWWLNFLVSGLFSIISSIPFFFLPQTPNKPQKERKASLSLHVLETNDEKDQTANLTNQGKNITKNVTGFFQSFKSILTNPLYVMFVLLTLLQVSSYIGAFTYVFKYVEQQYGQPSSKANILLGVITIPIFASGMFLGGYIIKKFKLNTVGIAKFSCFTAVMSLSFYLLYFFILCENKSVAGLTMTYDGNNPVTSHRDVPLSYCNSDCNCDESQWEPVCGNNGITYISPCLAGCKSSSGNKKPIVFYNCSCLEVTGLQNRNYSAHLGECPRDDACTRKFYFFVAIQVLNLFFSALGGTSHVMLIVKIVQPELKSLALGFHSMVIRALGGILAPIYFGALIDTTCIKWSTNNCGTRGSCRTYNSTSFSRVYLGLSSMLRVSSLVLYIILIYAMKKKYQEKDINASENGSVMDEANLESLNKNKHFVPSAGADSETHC

clearance [1]: 39 mL/min/kg
Cmax [2]: 730 ng/mL
inhibition (INH) [3]: Not Active
IC50 (Cytochrome P450 2D6): > 100 µM
half-life [5]: 48 min
bioavailability [6]: 42%
clearance [8]: 5 mL/min/kg
bioavailability [9]: 43%
IC50 (Cytochrome P450 1A2): 13 µM
inhibition (INH) [11]: Not Active
SMILES: Cl.NC(=O)[C@@H]1CC[C@H](c2ccc(OCc3ccccc3F)cc2)N1 [RAXATRIGINE HYDROCHLORIDE]
IC50 [4]: 12.6 µM
Cp(f) [7]: 23.4 ng/mL
Activity [10]: Non-Toxic
Activity (Rattus norvegicus): Active
